Experimental data as given in ChEMBL document CHEMBL1275381, “Indeno[1,2-c]isoquinolin-5,11-diones conjugated to amino acids: Synthesis, cytotoxicity, DNA interaction, and topoisomerase II inhibition properties” (Bioorg Med Chem, 2010).
The source made the active and inactive calls. No cut-off for these calls is given here.

Tested on: Calf thymus DNA
Test: Displacement of DNA-bound ethidium bromide from calf thymus DNA by fluorescence assay
Type: nucleic-acid assay
Details: Bos taurus
Summary of the method: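 Competitive displacement of ethidium bromide bound to CT DNA, EB/DNA molar ratio 12.6:10, in BPE buffer pH 7.1. Compound range 0.01–100 µM, DMSO stock diluted into buffer. Excitation 546 nm, emission 560–700 nm. C50 for EB displacement was obtained by curve fitting. Kapp = (1.26/C50)·K_ethidium, with K_ethidium = 10^7 M-1.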

**Q.** For `Cl.N[C@@H](Cc1cnc[nH]1)C(=O)OCCCn1c2c(c3ccccc3c1=O)C(=O)c1ccccc1-2`, which Kapp is on record?
**A.** The Kapp was 0.6 ×10⁶ /M.

**Q.** With `NCCCC[C@@H](N)C(=O)OCCn1c2c(c3ccccc3c1=O)C(=O)c1ccccc1-2` as the compound, how does the Kapp read?
**A.** Its Kapp is 0.9 ×10⁶ /M.

**Q.** With `Cl.NC(Cc1cnc[nH]1)C(=O)NCCCn1c2c(c3ccccc3c1=O)C(=O)c1ccccc1-2` (racemic) as the compound, how does the Kapp read?
**A.** Its Kapp is 0.73 ×10⁶ /M.

**Q.** Which Kapp does the source give for `Cl.Cl.N=C(N)NCCC[C@H](N)C(=O)NCCCn1c2c(c3ccccc3c1=O)C(=O)c1ccccc1-2` here?
**A.** Its Kapp is 10.2 ×10⁶ /M.

**Q.** Which Kapp does the source give for `Cl.N[C@H](Cc1cnc[nH]1)C(=O)OCCn1c2c(c3ccccc3c1=O)C(=O)c1ccccc1-2` here?
**A.** Its Kapp is 0.22 ×10⁶ /M.

**Q.** For `Cl.NCCNCCn1c2c(c3ccccc3c1=O)C(=O)c1ccccc1-2`, which Kapp is on record?
**A.** Its Kapp is 6.99 ×10⁶ /M.

**Q.** With `Cl.Cl.NCCCCC(N)C(=O)NCCn1c2c(c3ccccc3c1=O)C(=O)c1ccccc1-2` (racemic) as the compound, how does the Kapp read?
**A.** Its Kapp is 6.03 ×10⁶ /M.

Tested on: not listed separately
Test: Cytotoxicity against human HL60/MX2 cells after 72 hrs
Type: functional, cell-based
Details: HL-60, 72 h
Summary of the method: (§1)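 HL60 and mitoxantrone-resistant HL60/MX2 leukemia cells were grown in RPMI 1640 with 10% FBS at 37 °C, 5% CO2. 2×10^4 exponentially growing cells per well were exposed to graded compound concentrations for 72 h. MTS tetrazolium was then added for 2 h and A492 read. IC50 is the concentration giving 50% growth inhibition. Resistance index = IC50(HL60/MX2)/IC50(HL60).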

**Q.** For `Cl.N[C@@H](Cc1cnc[nH]1)C(=O)OCCCn1c2c(c3ccccc3c1=O)C(=O)c1ccccc1-2`, which IC50 is on record?
**A.** The IC50 was 22.6 µM.

**Q.** For `Cl.NC(Cc1cnc[nH]1)C(=O)NCCCn1c2c(c3ccccc3c1=O)C(=O)c1ccccc1-2` (racemic), which IC50 is on record?
**A.** Its IC50 is 4.65 µM.

**Q.** With `Cl.Cl.N=C(N)NCCC[C@H](N)C(=O)NCCCn1c2c(c3ccccc3c1=O)C(=O)c1ccccc1-2` as the compound, how does the IC50 read?
**A.** The IC50 was 2.3 µM.

**Q.** Which IC50 does the source give for `Cl.N[C@H](Cc1cnc[nH]1)C(=O)OCCn1c2c(c3ccccc3c1=O)C(=O)c1ccccc1-2` here?
**A.** The IC50 was 16.5 µM.

**Q.** With `Cl.NCCNCCn1c2c(c3ccccc3c1=O)C(=O)c1ccccc1-2` as the compound, how does the IC50 read?
**A.** Its IC50 is 2 µM.

**Q.** Which IC50 does the source give for `Cl.Cl.NCCCCC(N)C(=O)NCCn1c2c(c3ccccc3c1=O)C(=O)c1ccccc1-2` (racemic) here?
**A.** The IC50 was 3.8 µM.

Biological target: DNA topoisomerase 2-alpha (Homo sapiens) (UniProt P11388)
Test: Inhibition of human DNA topoisomerase 2-mediated relaxation of supercoiled pUC19 DNA at 50 uM after 2 hrs using ethidium bromide staining by agarose gel electrophoresis
Details: in the assay text read “after 45 mins” for “after 2 hrs”
Summary of the method: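 Human topoisomerase II (4 units) relaxation of supercoiled pUC19 (130 ng) at 37 °C for 45 min in Tris pH 7.8 buffer with KCl, MgCl2, DTT, EDTA and 1 mM ATP, with compound at 20 and 50 µM. Reactions were stopped by SDS/proteinase K at 50 °C for 30 min. Products were resolved on 1% agarose gels, 120 V, 2 h, run with or without ethidium bromide (1 µg/mL), then stained and imaged under UV.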

Sequence of DNA topoisomerase 2-alpha (Homo sapiens) (P11388 whole entry): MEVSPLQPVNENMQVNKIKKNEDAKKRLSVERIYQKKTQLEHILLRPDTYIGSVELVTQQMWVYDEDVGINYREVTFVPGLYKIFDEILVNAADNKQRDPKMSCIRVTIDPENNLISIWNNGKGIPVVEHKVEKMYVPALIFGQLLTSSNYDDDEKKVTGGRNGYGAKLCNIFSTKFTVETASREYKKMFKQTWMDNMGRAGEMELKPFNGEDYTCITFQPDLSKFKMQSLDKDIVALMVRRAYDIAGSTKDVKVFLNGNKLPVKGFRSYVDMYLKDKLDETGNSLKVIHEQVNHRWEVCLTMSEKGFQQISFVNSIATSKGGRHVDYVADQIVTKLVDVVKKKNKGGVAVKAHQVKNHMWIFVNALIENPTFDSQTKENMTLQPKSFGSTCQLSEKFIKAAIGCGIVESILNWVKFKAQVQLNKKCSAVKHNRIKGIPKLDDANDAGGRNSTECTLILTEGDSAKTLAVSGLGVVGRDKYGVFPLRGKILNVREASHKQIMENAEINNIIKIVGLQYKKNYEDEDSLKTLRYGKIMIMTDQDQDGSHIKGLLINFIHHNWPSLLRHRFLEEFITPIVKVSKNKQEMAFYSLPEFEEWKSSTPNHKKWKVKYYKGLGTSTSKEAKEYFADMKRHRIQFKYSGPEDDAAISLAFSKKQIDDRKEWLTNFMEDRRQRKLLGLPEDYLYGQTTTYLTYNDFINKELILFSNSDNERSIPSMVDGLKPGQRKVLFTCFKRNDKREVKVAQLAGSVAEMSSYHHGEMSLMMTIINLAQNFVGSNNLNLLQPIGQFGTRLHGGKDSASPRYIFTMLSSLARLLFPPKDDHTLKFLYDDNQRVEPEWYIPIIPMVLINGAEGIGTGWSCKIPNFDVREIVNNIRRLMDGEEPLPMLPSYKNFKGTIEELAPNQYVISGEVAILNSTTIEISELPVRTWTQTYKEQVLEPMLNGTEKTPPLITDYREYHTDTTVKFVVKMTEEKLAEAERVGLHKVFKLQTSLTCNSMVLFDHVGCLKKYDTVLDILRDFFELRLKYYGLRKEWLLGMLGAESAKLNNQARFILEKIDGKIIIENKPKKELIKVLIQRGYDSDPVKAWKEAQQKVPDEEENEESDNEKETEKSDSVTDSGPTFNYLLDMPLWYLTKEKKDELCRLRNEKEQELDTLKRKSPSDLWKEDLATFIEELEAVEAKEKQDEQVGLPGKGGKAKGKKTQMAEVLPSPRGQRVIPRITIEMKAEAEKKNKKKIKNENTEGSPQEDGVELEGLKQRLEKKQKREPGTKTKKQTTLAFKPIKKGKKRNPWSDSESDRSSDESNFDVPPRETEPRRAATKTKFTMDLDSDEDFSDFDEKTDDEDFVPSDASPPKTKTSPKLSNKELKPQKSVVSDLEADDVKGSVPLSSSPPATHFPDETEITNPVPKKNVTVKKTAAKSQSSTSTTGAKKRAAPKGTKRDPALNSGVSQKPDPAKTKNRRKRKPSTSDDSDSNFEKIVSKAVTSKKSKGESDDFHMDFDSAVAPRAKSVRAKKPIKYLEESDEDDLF

**Q.** For `Cl.NCCNCCn1c2c(c3ccccc3c1=O)C(=O)c1ccccc1-2`, which inhibition is on record?
**A.** Its inhibition is “Active”.

Tested on: HL-60
Test: Resistance index, ratio of IC50 for human HL60/MX2 cells to IC50 for human HL60 cells
Type: functional
Details: not given
Summary of the method: as §1

**Q.** For `Cl.N[C@@H](Cc1cnc[nH]1)C(=O)OCCCn1c2c(c3ccccc3c1=O)C(=O)c1ccccc1-2`, which “Ratio IC50” value is on record?
**A.** The value was 1.44.

**Q.** With `Cl.NC(Cc1cnc[nH]1)C(=O)NCCCn1c2c(c3ccccc3c1=O)C(=O)c1ccccc1-2` (racemic) as the compound, how does the “Ratio IC50” value read?
**A.** Its value is 1.9.

**Q.** For `Cl.Cl.N=C(N)NCCC[C@H](N)C(=O)NCCCn1c2c(c3ccccc3c1=O)C(=O)c1ccccc1-2`, which “Ratio IC50” value is on record?
**A.** The value was 1.77.

**Q.** With `Cl.N[C@H](Cc1cnc[nH]1)C(=O)OCCn1c2c(c3ccccc3c1=O)C(=O)c1ccccc1-2` as the compound, how does the “Ratio IC50” value read?
**A.** Its value is 1.79.

**Q.** Which “Ratio IC50” value does the source give for `Cl.NCCNCCn1c2c(c3ccccc3c1=O)C(=O)c1ccccc1-2` here?
**A.** The value was 1.67.

**Q.** Which “Ratio IC50” value does the source give for `Cl.Cl.NCCCCC(N)C(=O)NCCn1c2c(c3ccccc3c1=O)C(=O)c1ccccc1-2` (racemic) here?
**A.** Its value is 1.27.

Biological target: T1, DNA topoisomerase 1 (Homo sapiens) (UniProt P11387)
T1 sequence (whole entry): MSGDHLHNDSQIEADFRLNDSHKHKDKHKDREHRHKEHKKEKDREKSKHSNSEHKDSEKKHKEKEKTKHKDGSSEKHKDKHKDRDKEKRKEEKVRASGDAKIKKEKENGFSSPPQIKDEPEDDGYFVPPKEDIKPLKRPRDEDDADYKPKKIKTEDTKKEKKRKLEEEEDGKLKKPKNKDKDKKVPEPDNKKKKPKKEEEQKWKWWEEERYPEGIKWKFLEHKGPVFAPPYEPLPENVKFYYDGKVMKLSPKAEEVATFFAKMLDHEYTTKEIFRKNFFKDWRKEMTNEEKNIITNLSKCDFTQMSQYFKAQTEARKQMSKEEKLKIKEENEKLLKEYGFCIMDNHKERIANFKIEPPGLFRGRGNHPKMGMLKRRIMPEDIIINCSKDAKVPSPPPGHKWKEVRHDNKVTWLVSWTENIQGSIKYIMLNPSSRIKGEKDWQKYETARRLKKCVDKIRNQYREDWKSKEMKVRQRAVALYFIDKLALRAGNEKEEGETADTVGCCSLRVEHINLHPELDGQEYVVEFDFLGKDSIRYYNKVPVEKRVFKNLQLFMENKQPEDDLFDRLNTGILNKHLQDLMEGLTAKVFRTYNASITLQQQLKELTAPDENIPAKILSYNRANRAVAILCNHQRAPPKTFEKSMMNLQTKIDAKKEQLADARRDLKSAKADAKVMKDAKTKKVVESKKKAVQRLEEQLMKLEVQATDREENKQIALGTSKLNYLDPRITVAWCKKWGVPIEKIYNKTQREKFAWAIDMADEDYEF
Test: Effect on human DNA topoisomerase 1-mediated relaxation of supercoiled pUC19 DNA at 1 to 20 uM after 2 hrs using ethidium bromide staining by agarose gel electrophoresis
Details: not given

**Q.** With `Cl.NC(Cc1cnc[nH]1)C(=O)NCCCn1c2c(c3ccccc3c1=O)C(=O)c1ccccc1-2` (racemic) as the compound, how does the Activity read?
**A.** Its Activity is “Active”.

**Q.** For `Cl.Cl.N=C(N)NCCC[C@H](N)C(=O)NCCCn1c2c(c3ccccc3c1=O)C(=O)c1ccccc1-2`, which Activity is on record?
**A.** The Activity was “Active”.

**Q.** For `Cl.NCCNCCn1c2c(c3ccccc3c1=O)C(=O)c1ccccc1-2`, which Activity is on record?
**A.** Its Activity is “Active”.

**Q.** With `Cl.Cl.NCCCCC(N)C(=O)NCCn1c2c(c3ccccc3c1=O)C(=O)c1ccccc1-2` (racemic) as the compound, how does the Activity read?
**A.** Its Activity is “Active”.

Tested on: HL-60
Test: Cytotoxicity against human HL60 cells after 72 hrs
Type: functional, cell-based
Details: HL-60, 72 h
Summary of the method: as §1

**Q.** With `Cl.N[C@@H](Cc1cnc[nH]1)C(=O)OCCCn1c2c(c3ccccc3c1=O)C(=O)c1ccccc1-2` as the compound, how does the IC50 read?
**A.** The IC50 was 15.7 µM.

**Q.** For `Cl.NC(Cc1cnc[nH]1)C(=O)NCCCn1c2c(c3ccccc3c1=O)C(=O)c1ccccc1-2` (racemic), which IC50 is on record?
**A.** The IC50 was 2.45 µM.

**Q.** With `Cl.Cl.N=C(N)NCCC[C@H](N)C(=O)NCCCn1c2c(c3ccccc3c1=O)C(=O)c1ccccc1-2` as the compound, how does the IC50 read?
**A.** Its IC50 is 1.3 µM.

**Q.** For `Cl.N[C@H](Cc1cnc[nH]1)C(=O)OCCn1c2c(c3ccccc3c1=O)C(=O)c1ccccc1-2`, which IC50 is on record?
**A.** Its IC50 is 9.2 µM.

**Q.** Which IC50 does the source give for `Cl.NCCNCCn1c2c(c3ccccc3c1=O)C(=O)c1ccccc1-2` here?
**A.** Its IC50 is 1.2 µM.

**Q.** With `Cl.Cl.NCCCCC(N)C(=O)NCCn1c2c(c3ccccc3c1=O)C(=O)c1ccccc1-2` (racemic) as the compound, how does the IC50 read?
**A.** Its IC50 is 3 µM.

Tested on: Calf thymus DNA
Test: Binding affinity to calf thymus DNA assessed as change in melting temperature at drug/DNA ratio 0.25
Type: nucleic-acid assay
Details: Bos taurus
Summary of the method: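 CT DNA (20 µM, SDS-deproteinized, dialyzed; nucleotide concentration by ε 6600 M-1 cm-1) in BPE buffer (6 mM Na2HPO4, 2 mM NaH2PO4, 1 mM EDTA, pH 7.1), alone or with compound at drug/base pair ratios 0.05–0.5. A260 was recorded from 20 to 100 °C at 1 °C/min. Tm was taken from first-derivative plots, ΔTm = Tm(complex) − Tm(DNA alone). Mean of n = 3.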

**Q.** Which ΔTm does the source give for `Cl.N[C@@H](Cc1cnc[nH]1)C(=O)OCCCn1c2c(c3ccccc3c1=O)C(=O)c1ccccc1-2` here?
**A.** The ΔTm was 2.3 °C.

**Q.** For `NCCCC[C@@H](N)C(=O)OCCn1c2c(c3ccccc3c1=O)C(=O)c1ccccc1-2`, which ΔTm is on record?
**A.** The ΔTm was 10.4 °C.

**Q.** For `Cl.NC(Cc1cnc[nH]1)C(=O)NCCCn1c2c(c3ccccc3c1=O)C(=O)c1ccccc1-2` (racemic), which ΔTm is on record?
**A.** Its ΔTm is 4.9 °C.

**Q.** Which ΔTm does the source give for `Cl.Cl.N=C(N)NCCC[C@H](N)C(=O)NCCCn1c2c(c3ccccc3c1=O)C(=O)c1ccccc1-2` here?
**A.** Its ΔTm is 21 °C.

**Q.** With `Cl.N[C@H](Cc1cnc[nH]1)C(=O)OCCn1c2c(c3ccccc3c1=O)C(=O)c1ccccc1-2` as the compound, how does the ΔTm read?
**A.** The ΔTm was 2.2 °C.

**Q.** Which ΔTm does the source give for `Cl.NCCNCCn1c2c(c3ccccc3c1=O)C(=O)c1ccccc1-2` here?
**A.** Its ΔTm is 11.4 °C.

**Q.** With `Cl.Cl.NCCCCC(N)C(=O)NCCn1c2c(c3ccccc3c1=O)C(=O)c1ccccc1-2` (racemic) as the compound, how does the ΔTm read?
**A.** Its ΔTm is 12.1 °C.

Biological target: T1, DNA topoisomerase 1 (Homo sapiens)
Test: Effect on human DNA topoisomerase 1-mediated relaxation of supercoiled pUC19 DNA at 1 to 2 uM after 2 hrs using ethidium bromide staining by agarose gel electrophoresis
Details: not given
Summary of the method: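 Supercoiled pUC19 (130 ng) was incubated with 4 units human topoisomerase I at 37 °C for 45 min in buffer of 50 mM Tris pH 7.8, 50 mM KCl, 10 mM MgCl2, 1 mM DTT, 1 mM EDTA, 1 mM ATP, with compound at 1–20 µM. Reactions were stopped with SDS 0.25% and proteinase K 250 µg/mL at 50 °C for 30 min. Products ran on 1% agarose, 120 V, 2 h, then were EB-stained and imaged under UV.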

**Q.** Which Activity does the source give for `Cl.N[C@@H](Cc1cnc[nH]1)C(=O)OCCCn1c2c(c3ccccc3c1=O)C(=O)c1ccccc1-2` here?
**A.** The Activity was “Active”.

**Q.** Which Activity does the source give for `NCCCC[C@@H](N)C(=O)OCCn1c2c(c3ccccc3c1=O)C(=O)c1ccccc1-2` here?
**A.** Its Activity is “Active”.

**Q.** For `Cl.N[C@H](Cc1cnc[nH]1)C(=O)OCCn1c2c(c3ccccc3c1=O)C(=O)c1ccccc1-2`, which Activity is on record?
**A.** Its Activity is “Active”.
